# TAAR1 antagonist – antagonists of human TAAR1 | CHO RD-HGA16 TAAR1, Fluo-8 calcium fluorescence, antagonist | inhibition, % at 3 µM | hit rate 1.5% among 360,000 | AID 624466;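 active = inhibition above a per-plate cutoff, the mean inhibition of test compounds on that plate plus 3 SD, cut at about 49% in these data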;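 also: 0% = DMSO plus EC80 beta-PEA response and 100% = DMSO alone without agonist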
# Target sequence (Q96RJ0 whole entry, looked up): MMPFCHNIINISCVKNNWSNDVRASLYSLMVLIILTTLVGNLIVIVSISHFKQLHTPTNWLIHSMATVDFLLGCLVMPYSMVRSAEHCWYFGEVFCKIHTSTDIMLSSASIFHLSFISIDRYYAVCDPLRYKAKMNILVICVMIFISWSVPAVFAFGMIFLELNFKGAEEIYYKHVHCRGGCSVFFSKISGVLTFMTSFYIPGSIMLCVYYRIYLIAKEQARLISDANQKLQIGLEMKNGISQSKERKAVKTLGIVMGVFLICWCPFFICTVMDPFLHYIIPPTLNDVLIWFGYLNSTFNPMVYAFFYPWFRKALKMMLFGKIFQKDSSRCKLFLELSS
#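 Material: RD-HGA16 CHO cells with stable hTAAR1 and Gα16; Dosing: single nominal final test compound concentration of 3 µM; Schedule: seeding 17-24 h prior, 75-min 37 °C, 30-min RT dye loading; Detection: kinetic Fluo-8 calcium fluorescence measurement; Measure: % inhibition from peak post-agonist over basal fluorescence ratio; Benchmarks: vehicle and agonist controls.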
# OX1R antag-1 – blocks the human orexin 1 receptor. O43613. AID 434989. inhibition, % at 5 µM. hit rate 0.43% among 330,000. CHO/OX1R cells, Fluo-8 calcium fluorescence, orexin A;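 active = inhibition above its plate's threshold, mean inhibition of all tested compounds on the plate plus 3 SD, cut at about 37% in these data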;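 also: 0% = orexin A challenge wells and 100% = SB-334867-A antagonist wells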
# Target sequence (O43613 whole entry, looked up): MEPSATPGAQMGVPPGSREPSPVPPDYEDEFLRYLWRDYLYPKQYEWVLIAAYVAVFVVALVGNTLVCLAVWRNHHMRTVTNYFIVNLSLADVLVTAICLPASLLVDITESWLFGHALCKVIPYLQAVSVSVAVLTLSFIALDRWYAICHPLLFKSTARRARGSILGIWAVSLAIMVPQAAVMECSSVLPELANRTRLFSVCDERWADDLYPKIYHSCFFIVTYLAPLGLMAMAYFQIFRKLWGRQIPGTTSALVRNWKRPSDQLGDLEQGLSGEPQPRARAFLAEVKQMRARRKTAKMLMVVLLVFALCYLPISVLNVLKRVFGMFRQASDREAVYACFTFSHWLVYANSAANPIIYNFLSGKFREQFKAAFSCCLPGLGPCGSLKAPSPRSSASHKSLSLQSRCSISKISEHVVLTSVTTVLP
# TAAR1 ag – human TAAR1 agonism; hit rate 0.99% among 360,000; CHO RD-HGA16 TAAR1, Fluo-8 calcium fluorescence; vehicle wells 0%, saturating PEA agonist 100%; activation, % at 3 µM; Q96RJ0;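 active = activation above the mean activation of all test compounds in the run plus 3 SD, cut at about 38% in these data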
#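 Signal – calcium-sensitive Fluo-8 signal, excitation 470-495, emission 515-575 nm · System – RD-HGA16 (CHO) cells co-expressing Gα16 and hTAAR1 · Incubation – 17-24 h seeding, 75 min 37 °C dye, 30 min RT · Compound dosing – 3 µM single concentration · Repeats – no replicates (n 1)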
# GPR7 antagonist – antagonists of human GPR7 (neuropeptides B/W receptor 1). AID 1861. hit rate 1.1% among 290,000. inhibition, % at 4.4 µM. GPR7-expressing cells, fluorescence antagonist assay. P48145; in the data active = inhibition above about 16%, passing the limit was not always enough;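 also: cells stimulated with the agonist NPW; 0% = agonist with vehicle and 100% = vehicle without agonist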
# OX1R antag-2 – blocks the human orexin 1 receptor; AID 485270; inhibition, % at 6.6 µM; O43613; OX1R-expressing cells, FRET antagonist read-out; hit rate 1.8% among 330,000; in the data active = inhibition mostly above about 38%, no sharp cut-off; inactive = mostly below about 40%;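 also: 0% = agonist challenge alone and 100% = reference antagonist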
# CHO parental Ca – counter-screen for OX1R antagonists: effect in parental CHO cells; parental CHO-K1, ATP-induced calcium, Fluo-8 fluorescence; hit rate 0.63% among 330,000; inhibition, % at 5.6 µM;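 active = inhibition above that plate's mean sample inhibition plus 3 SD, cut at about 26% in these data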;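 also: 0% = ATP-challenged DMSO wells and 100% = DMSO wells without ATP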
#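 Material – parental CHO cells · Reagent – ATP stimulus · Compound – single nominal dose of 5.6 µM per compound · Detection – Fluo-8 fluorescence · Read-out basis – percent inhibition of calcium signal · Controls – ATP-challenged DMSO wells low, unchallenged DMSO wells high · Repeats – no replicates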
# OX1R Ca confirm – OX1R (human) antagonism, confirmed | shares compounds with OX1R antag-1 | CHO/OX1R cells, orexin A calcium Fluo-8 fluorescence | inhibition, % at 5 µM | hit rate 38% among 1,100 | AID 492963; in the data active = inhibition above about 29%;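 also: 0% = agonist challenge alone and 100% = reference antagonist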
# CHO Ca triplic – counter-screen: parental CHO calcium response change, triplicate | shares compounds with OX1R antag-1 | parental CHO-K1, ATP-induced calcium, Fluo-8 fluorescence | inhibition, % at 5.6 µM | hit rate 9.3% among 1,100;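 active = inhibition above a per-plate limit, the mean inhibition of that plate's test compounds plus 3 SD, cut at about 25% in these data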;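 also: 0% = ATP challenge with DMSO and 100% = DMSO without ATP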
# * hit, by the source's call; nt = not tested or not shown. A selection: hits, their analogues and other compounds. The true share with any hit is near 4.6%.
SMILES,TAAR1 antagonist,OX1R antag-1,TAAR1 ag,GPR7 antagonist,OX1R antag-2,CHO parental Ca,OX1R Ca confirm,CHO Ca triplic
Cc1cc(C(=O)NCC(=O)OCC(=O)N2CCCCCC2)ccc1[N+](=O)[O-],-12.6,-5.4,0.9,-4.8,11.3,-7.1,nt,nt
COc1cc(CNC(=O)c2cc(-c3ccc(F)cc3C)n[nH]2)cc(OC)c1,13.1,nt,-0.2,nt,nt,nt,nt,nt
CCCCCCCCn1c(=O)c(C(=O)OC)c(N)c2ccccc21,15.7,25.2,11.3,-8.1,26.2,-3.7,19.2,35.4*
COC(=O)C1=C(C)N(Cc2ccc(C(F)(F)F)cc2)C(=NCc2ccc(C(F)(F)F)cc2)NC1c1ccccc1 (centres undefined),7.8,nt,11.3,nt,nt,nt,nt,nt
CN(C(=O)c1ccc(NC(=O)Cc2cccc([N+](=O)[O-])c2)cc1)C1CC1,-4.7,3.4,3.4,nt,16.0,-1.4,nt,nt
C[C@H](O)[C@@H]1C(=O)N2CCc3c([nH]c4c(-c5ccccc5)cccc34)[C@@H]2C[C@@H]1N(C)C(=S)Nc1ccc(C#N)cc1,5.8,nt,3.9,nt,nt,nt,nt,nt
CC1(Oc2cccc(C#N)c2)CCN(Cc2ccccc2OC(F)F)C1 (centres undefined),7.8,nt,2.1,nt,nt,nt,nt,nt
CC(C)(C)NC(=O)COC(=O)c1ccc(NC(=O)CC#N)cc1,-2.8,26.6,6.8,-23.0,6.2,1.4,4.8,-4.5
N#Cc1c(N)n(C2OC(CO)C(O)C2O)c2ncnc(N)c12 (centres undefined),-8.1,nt,1.4,nt,nt,nt,nt,nt
CCN(CC)c1ccc(/C=c2/sc3nnc(-c4ccccc4C)n3c2=O)cc1,12.5,32.1,16.9,4.8,23.6,14.5,44.3*,40.2*
CCCCCCCCN1C(=O)[C@@H](CC(=O)NCCCCc2ccccc2)C[C@@]2(C(=O)OC)C1=C[C@H](C1CCCC1)O[C@@H]2C,-17.8,nt,6.2,nt,nt,nt,nt,nt
Cc1cccc(NC(=S)NCc2ccccc2Cl)c1C,-8.7,66.4*,3.6,1.7,36.2,-4.8,-8.7,-10.7
O=C(Cn1nnc(N2CCOCC2)n1)NN=Cc1ccccc1Cl,4.5,nt,0.4,nt,nt,nt,nt,nt
COc1ccc(CN2C(=O)NC(C)(c3ccc(C)cc3)C2=O)cc1F (centres undefined),-6.0,55.6*,5.6,4.5,7.6,-19.8,-1.5,2.0
COc1ccc(CC(=O)NCc2nnc(SCC(=O)Nc3ccccc3)n2C)cc1,-4.5,-4.1,0.9,-11.8,14.3,-6.8,nt,nt
CCC/C(=C1/c2ccccc2C(=O)N1c1ccccc1)c1c(C)noc1C,-11.1,nt,-2.0,nt,nt,nt,nt,nt
C[C@H](CO)N1C[C@H](C)[C@@H](CN(C)C(=O)Nc2ccnc(N3CCOCC3)c2)OCc2cn(nn2)CCCC1=O,-2.6,nt,5.9,nt,nt,nt,nt,nt
CC(=O)n1cc([C@@H]2C=C(C(=O)NCc3ccccc3)O[C@H](OCc3ccc(CO)cc3)C2)c2ccccc21,61.5*,40.6,22.5,nt,22.8,7.4,16.6,1.3
COc1cc(/C=C/C(O)=C/C(=O)/C=C/c2ccc(O)cc2)ccc1O,81.0*,47.8,45.1*,nt,4.4,24.6,18.0,18.2
O=C(CSc1ccc2ccccc2c1Br)Nc1cccc(S(=O)(=O)NC2=NCCCCC2)c1,-4.3,29.9,2.5,-1.9,36.0,-2.2,16.8,-14.6
COc1ccc(CN([C@H](CO)CC(C)C)S(=O)(=O)N(Cc2ccccc2)[C@H](CO)CC(C)C)cc1,40.5,67.1*,13.1,nt,14.5,29.1,4.1,-13.0
COc1cccc(CNS(=O)(=O)c2ccc3c(c2)CCN3C(=O)C2CC2)c1,16.9,-7.4,7.8,-0.7,18.5,-8.4,nt,nt
O=C(COC(=O)/C=C/c1cccs1)Nc1cccc(S(=O)(=O)N2CCCC2)c1,-0.1,-36.3,5.4,-5.2,17.0,-16.5,nt,nt
COC(=O)C1=C(C)N(Cc2cccc(C(F)(F)F)c2)C(=NCc2cc(OC)c(OC)c(OC)c2)NC1c1cccc(Cl)c1 (centres undefined),25.3,nt,30.8,nt,nt,nt,nt,nt
O=C1C2C3C=CC(C3)C2C(=O)N1c1ccc(-c2nc(-c3ccccc3)nc3ccccc23)cc1 (centres undefined),24.8,nt,0.8,nt,nt,nt,nt,nt
SMILES,TAAR1 antagonist,OX1R antag-1,TAAR1 ag,GPR7 antagonist,OX1R antag-2,CHO parental Ca,OX1R Ca confirm,CHO Ca triplic
O=C(COc1ccccc1[N+](=O)[O-])Nc1cccc(S(=O)(=O)NC2=NCCCCC2)c1,21.8,-27.3,13.9,nt,4.7,1.3,nt,nt
Cc1ccccc1N1CC(C(=O)Nc2nnc(SCCN3CCOCC3)s2)CC1=O (centres undefined),14.7,-20.9,-0.9,1.1,12.2,-10.9,nt,nt
Cc1csc2ncnc(N3CCN(C(=S)Nc4ccc(C(F)(F)F)cc4)CC3)c12,-41.5,49.2*,1.1,-9.6,44.7,0.2,22.1,44.7*
Cc1ccc(C)c(NS(=O)(=O)c2c(C)ccc3nsnc23)c1,6.1,-10.7,8.6,-19.9,28.4,-13.8,nt,nt
Cc1ccc(C(=O)Oc2cc(N)n(S(=O)(=O)c3ccc(F)cc3)n2)cc1,-35.0,-35.2,6.7,-1.4,34.4,-28.0,nt,nt
Cc1ccc(S(=O)(=O)Nc2ccc3c(c2)C(=O)N([C@H](C)CO)C[C@H](C)[C@@H](CN(C)C(=O)Nc2ccc(C(F)(F)F)cc2)O3)cc1,4.5,-6.3,2.0,nt,0.8,-18.1,nt,nt
Cc1csc2c(N3CCN(C(=S)Nc4ccc(C(F)(F)F)cc4)CC3)ncnc12,38.1,37.1,46.8*,-1.4,25.3,9.8,22.5,64.3*
CC(C)(C)C(=O)O/N=C(\N)c1ccc([N+](=O)[O-])s1,3.4,-1.8,16.9,-4.7,19.4,-4.0,nt,nt
OCC1(Cc2cccc(Cl)c2)CCCN(Cc2ccc3cc(F)ccc3n2)C1 (centres undefined),-10.9,31.8,0.6,2.7,54.7,-30.2,33.1*,-9.9
c1ccc(C(c2ccccn2)c2ccccn2)cc1,13.5,-8.4,-0.5,-1.8,21.4,-2.1,nt,nt
CCC(C)(C)NC(=O)CCCSc1nc2ccccc2[nH]1,-15.2,-25.5,0.6,-16.7,1.2,-3.2,nt,nt
Cc1cc(C)cc(N(CC(=O)Nc2ccc(-c3nc4ccc(C)cc4s3)cc2)S(C)(=O)=O)c1,16.4,36.6*,-0.9,2.6,-3.8,-8.3,-3.5,-0.4
O=[n+]1c2c(n([O-])c3ccccc31)CCC2,nt,-1.4,nt,-3.6,28.1,8.6,nt,nt
Cn1cnnc1SCC(=O)Nc1nc(-c2ccccc2)cs1,8.6,42.3*,5.1,3.3,45.4,-11.0,31.7*,1.7
COC(=O)CNC(=O)C(NC(=O)OCc1ccccc1)C(C)C (centres undefined),2.6,24.9,1.3,1.3,8.8,11.6,-44.4,0.8

# High-throughput results: PubChem, The Scripps Research Institute Molecular Screening Center
